In ChEMBL document CHEMBL1157684, “2-Thienyl-4-furyl-6-aryl pyridine derivatives: synthesis, topoisomerase I and II inhibitory activity, cytotoxicity, and structure-activity relationship study” (Bioorg Med Chem, 2010):
Calls of active or inactive are those of the source. The calls are words filed in the database; no cut-off is given here.

How the values were obtained:
HeLa = assay: Cytotoxicity against human HeLa cells after 4 days by ELISA reader assay; format: functional, cell-based; details: 96 h
Summary of the method: (§1)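 Cells grown per supplier, seeded at 2–4 × 10⁴ per well, left overnight in medium with 10% FBS at 37 °C under 5% CO₂, then exposed to compounds. WST (cell counting kit-8) reagent added for a further 4 h, absorbance read at 450 nm. IC50 from four-parameter logistic fit; mean ± S.D. of three experiments, each in triplicate.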

[1] = target: T1, DNA topoisomerase 1 (Homo sapiens) (UniProt P11387); assay: Inhibition of human recombinant DNA topoisomerase 1-mediated relaxation of supercoiled pBR322 DNA at 100 uM after 30 mins by agarose gel electrophoresis
T1 sequence (whole entry): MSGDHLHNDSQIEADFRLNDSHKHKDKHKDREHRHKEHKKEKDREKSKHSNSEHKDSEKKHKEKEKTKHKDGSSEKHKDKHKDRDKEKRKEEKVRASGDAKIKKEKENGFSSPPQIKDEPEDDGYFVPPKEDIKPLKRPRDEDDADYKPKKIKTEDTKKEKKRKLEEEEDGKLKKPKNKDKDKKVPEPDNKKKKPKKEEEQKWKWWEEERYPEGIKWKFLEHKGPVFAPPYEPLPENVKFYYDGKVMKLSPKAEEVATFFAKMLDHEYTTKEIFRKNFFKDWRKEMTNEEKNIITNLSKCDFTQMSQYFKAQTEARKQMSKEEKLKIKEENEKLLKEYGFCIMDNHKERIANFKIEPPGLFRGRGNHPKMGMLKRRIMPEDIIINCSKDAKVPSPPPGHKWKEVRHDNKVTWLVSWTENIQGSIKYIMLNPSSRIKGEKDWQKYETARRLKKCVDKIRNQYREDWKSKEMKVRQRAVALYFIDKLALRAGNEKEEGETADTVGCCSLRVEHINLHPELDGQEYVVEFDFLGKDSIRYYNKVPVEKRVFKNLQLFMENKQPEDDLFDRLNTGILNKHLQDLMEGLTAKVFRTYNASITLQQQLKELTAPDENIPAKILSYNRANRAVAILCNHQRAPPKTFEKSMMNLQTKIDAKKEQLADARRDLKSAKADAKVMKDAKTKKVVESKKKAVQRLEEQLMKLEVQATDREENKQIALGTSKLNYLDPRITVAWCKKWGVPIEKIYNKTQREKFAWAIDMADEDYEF
Summary of the method: (§2)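 Recombinant human topo I (0.4 units) with 100 ng supercoiled pBR322, 30 min at 37 °C in 10 mM Tris–HCl pH 7.9, 150 mM NaCl, 0.1% BSA, 1 mM spermidine, 5% glycerol. Compounds from 20 mM DMSO stock. Products run on 1% agarose in TAE, 15 V for 7 h, ethidium-stained, bands quantified under UV.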

HCT-15 = assay: Cytotoxicity against human HCT15 cells after 4 days by ELISA reader assay; format: functional, cell-based; details: HCT-15, 96 h; summary of the method: as §1
[2] = target: DNA topoisomerase 2-alpha (Homo sapiens) (UniProt P11388); assay: Inhibition of human DNA topoisomerase 2alpha-mediated relaxation of supercoiled pBR322 DNA at 100 uM after 30 mins by agarose gel electrophoresis
Sequence of DNA topoisomerase 2-alpha (Homo sapiens) (P11388 whole entry): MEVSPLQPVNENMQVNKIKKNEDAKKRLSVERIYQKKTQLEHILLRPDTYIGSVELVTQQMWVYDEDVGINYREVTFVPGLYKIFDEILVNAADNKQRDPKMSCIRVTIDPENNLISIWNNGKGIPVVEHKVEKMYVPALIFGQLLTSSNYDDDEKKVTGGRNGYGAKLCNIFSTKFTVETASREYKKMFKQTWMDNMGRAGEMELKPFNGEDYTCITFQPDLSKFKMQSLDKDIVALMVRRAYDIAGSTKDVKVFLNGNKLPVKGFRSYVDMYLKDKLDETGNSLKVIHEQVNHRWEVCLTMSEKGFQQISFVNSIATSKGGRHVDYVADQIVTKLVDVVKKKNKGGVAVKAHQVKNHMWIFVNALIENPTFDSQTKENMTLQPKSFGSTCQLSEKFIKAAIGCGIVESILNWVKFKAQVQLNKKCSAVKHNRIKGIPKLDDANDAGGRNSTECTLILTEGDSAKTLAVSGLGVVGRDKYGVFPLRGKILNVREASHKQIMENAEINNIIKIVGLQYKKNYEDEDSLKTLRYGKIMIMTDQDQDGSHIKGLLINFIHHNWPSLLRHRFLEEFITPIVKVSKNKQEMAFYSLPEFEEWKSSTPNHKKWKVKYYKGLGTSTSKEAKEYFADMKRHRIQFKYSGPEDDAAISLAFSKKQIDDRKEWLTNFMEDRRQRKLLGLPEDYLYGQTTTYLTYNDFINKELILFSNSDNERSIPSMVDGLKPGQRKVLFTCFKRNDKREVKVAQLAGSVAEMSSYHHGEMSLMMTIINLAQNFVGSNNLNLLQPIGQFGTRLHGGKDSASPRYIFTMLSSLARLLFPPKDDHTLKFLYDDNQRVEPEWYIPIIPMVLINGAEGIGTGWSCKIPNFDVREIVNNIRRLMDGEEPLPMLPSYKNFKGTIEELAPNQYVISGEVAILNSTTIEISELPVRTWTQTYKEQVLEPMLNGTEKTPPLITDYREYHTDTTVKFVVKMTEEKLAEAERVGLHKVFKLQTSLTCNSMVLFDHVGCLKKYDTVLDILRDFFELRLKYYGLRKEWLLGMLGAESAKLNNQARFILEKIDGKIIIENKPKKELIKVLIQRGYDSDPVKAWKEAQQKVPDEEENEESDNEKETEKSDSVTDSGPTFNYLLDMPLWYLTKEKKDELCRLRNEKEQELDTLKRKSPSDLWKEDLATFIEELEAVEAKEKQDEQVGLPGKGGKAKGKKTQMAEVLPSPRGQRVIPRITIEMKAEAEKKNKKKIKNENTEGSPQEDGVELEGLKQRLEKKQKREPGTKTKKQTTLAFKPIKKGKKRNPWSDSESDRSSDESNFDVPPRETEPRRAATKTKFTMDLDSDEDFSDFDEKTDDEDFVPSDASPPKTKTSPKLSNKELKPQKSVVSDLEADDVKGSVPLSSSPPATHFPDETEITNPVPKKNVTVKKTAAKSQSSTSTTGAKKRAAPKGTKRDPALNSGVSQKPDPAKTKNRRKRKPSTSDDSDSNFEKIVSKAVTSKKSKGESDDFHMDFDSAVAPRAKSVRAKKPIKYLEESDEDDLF
Summary of the method: (§3)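 Human topo IIα (1 unit) with 200 ng supercoiled pBR322, 30 min at 30 °C in 10 mM Tris–HCl pH 7.9, 50 mM NaCl, 50 mM KCl, 5 mM MgCl2, 1 mM EDTA, 1 mM ATP plus BSA. Products run on 1% agarose in TAE at 25 V for 4 h, ethidium-stained, supercoiled DNA quantified under UV.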

MCF7 = assay: Cytotoxicity against human MCF7 cells after 4 days by ELISA reader assay; format: functional, cell-based; details: MCF7, 96 h; summary of the method: as §1
K562 = assay: Cytotoxicity against human K562 cells after 4 days by ELISA reader assay; format: functional, cell-based; details: K562, 96 h; summary of the method: as §1
DU-145 = assay: Cytotoxicity against human DU145 cells after 4 days by ELISA reader assay; format: functional, cell-based; details: DU-145, 96 h; summary of the method: as §1
[3] = target: DNA topoisomerase 2-alpha (Homo sapiens) (UniProt P11388); assay: Inhibition of human DNA topoisomerase 2alpha-mediated relaxation of supercoiled pBR322 DNA at 20 uM after 30 mins by agarose gel electrophoresis; summary of the method: as §3
[4] = target: T1, DNA topoisomerase 1 (Homo sapiens); assay: Inhibition of human recombinant DNA topoisomerase 1-mediated relaxation of supercoiled pBR322 DNA at 20 uM after 30 mins by agarose gel electrophoresis; summary of the method: as §2

Q: `Cc1ccsc1-c1cc(-c2ccoc2)cc(-c2ccco2)n1` was tested. Which IC50 (HeLa) did it give?
A: 30.5 µM

Q: What about the inhibition [1] of the same molecule?
A: 5.4%

Q: And the IC50 (HCT-15)?
A: 640 nM

Q: What about the inhibition [2] of the same molecule?
A: 59.9%

Q: What about the IC50 (MCF7) of the same molecule?
A: 18.2 µM

Q: What about the IC50 (K562) of the same molecule?
A: 23.3 µM

Q: And the IC50 (DU-145)?
A: 30.4 µM

Q: What about the inhibition [3] of the same molecule?
A: 36.4%

Q: And the inhibition [4]?
A: inactive
